# Assay results from different studies.
# Compare with care: the assays were run in different laboratories.
# pknB: Serine/threonine-protein kinase PknB (pknB, Mycobacterium tuberculosis, UniProt P9WI81)
# ENAH: Protein enabled homolog (ENAH, UniProt Q8N8S7)
# DPP4: Dipeptidyl peptidase 4 (DPP4, Homo sapiens, UniProt P27487)
# 1-deoxy-D-xylulose 5-phosphate reductoisomerase: 1-deoxy-D-xylulose 5-phosphate reductoisomerase (Mycobacterium tuberculosis, UniProt P9WNS1)
Compound,target,test,setting,measurement,value
COc1cccc(-c2ccnc(Nc3ccc(N4CCN(C(=O)OC(C)(C)C)CC4)c(C(F)(F)F)c3)n2)c1,pknB,"enzyme activity, inhibitor",,IC50,> 20 µM
CC(=O)N[C@@H](CO)C(=O)N[C@@H](Cc1ccccc1)C(=O)N[C@@H](CCC(=O)O)C(=O)N[C@@H](Cc1ccccc1Cl)C(=O)N1CCC[C@H]1C(=O)N1CCC[C@H]1C(=O)N1CCC[C@H]1C(=O)N1CCC[C@H]1C(=O)N[C@H](C(=O)N[C@@H](CCC(=O)O)C(=O)N[C@@H](CC(=O)O)C(=O)N[C@@H](CC(=O)O)C(=O)N[C@@H](CC(C)C)C(N)=O)[C@@H](C)O,ENAH,"binding, fluorescence",,Kd,1.43 µM
CC(C)[C@H](N)C(=O)N1CCC[C@H]1C(=O)N[C@H](C(=O)N1CCC[C@H]1C(=O)N[C@H](C(=O)O)[C@@H](C)O)C(C)C,DPP4,"enzyme activity, inhibitor, absorbance",pH 8,IC50,131 µM
CC(C)(C)OC(=O)N1CCN(c2ccc(Nc3nccc(-c4ccccc4)n3)cc2C(F)(F)F)CC1,pknB,"enzyme activity, inhibitor",,IC50,> 20 µM
CC(=O)N(O)CCC(c1ccc(-c2ccsc2)cc1)P(=O)(O)O (centres unmarked),1-deoxy-D-xylulose 5-phosphate reductoisomerase,"enzyme activity, inhibitor, absorbance",pH 7.5,IC50,5.7 µM
CC(=O)N[C@@H](CO)C(=O)N[C@@H](Cc1ccccc1)C(=O)N[C@@H](CCC(=O)O)C(=O)N[C@@H](Cc1ccccc1Cl)C(=O)N1CCC[C@H]1C(=O)N1CCC[C@H]1C(=O)N1CCC[C@H]1C(=O)N1CCC[C@H]1C(=O)O,ENAH,"binding, fluorescence",,Kd,4.6 µM
CC(C)[C@H](N)C(=O)N1CCC[C@H]1C(=O)N[C@H](C(=O)N1CCC[C@H]1C(=O)N[C@@H](Cc1ccc(O)cc1)C(=O)O)C(C)C,DPP4,"enzyme activity, inhibitor, absorbance",pH 8,IC50,80.7 µM
CC(=O)N(O)CCC(c1ccc(-c2cccc(C)c2)cc1)P(=O)(O)O (centres unmarked),1-deoxy-D-xylulose 5-phosphate reductoisomerase,"enzyme activity, inhibitor, absorbance",pH 7.5,IC50,2.4 µM
CN1[C@H]2CC[C@@H]1[C@@H](c1cc(-c3ccccc3)no1)[C@H](OC(c1ccc(F)cc1)c1ccc(F)cc1)C2,"Transporter (Slc6a2, Rattus norvegicus, UniProt Q63380)","ligand displacement, radioligand",cell membranes,Ki,413 nM
CC(=O)N(O)CCC(c1ccc(-c2c(C)noc2C)cc1)P(=O)(O)O (centres unmarked),1-deoxy-D-xylulose 5-phosphate reductoisomerase,"enzyme activity, inhibitor, absorbance",pH 7.5,IC50,21.5 µM
CC(C)[C@H](N)C(=O)N1CCC[C@H]1C(=O)N[C@H](C(=O)N1CCC[C@H]1C(=O)NCC(=O)O)C(C)C,DPP4,"enzyme activity, inhibitor, absorbance",pH 8,IC50,84.9 µM
